In ChEMBL document CHEMBL3997774, “Identification of Picrasidine C as a Subtype-Selective PPARα Agonist” (J Nat Prod, 2016):
Calls of active or inactive are those of the source. The calls are words filed in the database; no cut-off is given here.

Columns and labels:
Assay type in all cases: cell-based
[1] = target: T1, Peroxisome proliferator-activated receptor alpha (Homo sapiens) (UniProt Q07869); assay: Agonist activity at GAL4-DBD fused human PPARalpha-LBD (159 to 468 residues) expressed in human HepG2 cells at 10 uM after 24 hrs by dual luciferase reporter gene based mammalian one hybrid assay relative to control
T1 sequence (whole entry): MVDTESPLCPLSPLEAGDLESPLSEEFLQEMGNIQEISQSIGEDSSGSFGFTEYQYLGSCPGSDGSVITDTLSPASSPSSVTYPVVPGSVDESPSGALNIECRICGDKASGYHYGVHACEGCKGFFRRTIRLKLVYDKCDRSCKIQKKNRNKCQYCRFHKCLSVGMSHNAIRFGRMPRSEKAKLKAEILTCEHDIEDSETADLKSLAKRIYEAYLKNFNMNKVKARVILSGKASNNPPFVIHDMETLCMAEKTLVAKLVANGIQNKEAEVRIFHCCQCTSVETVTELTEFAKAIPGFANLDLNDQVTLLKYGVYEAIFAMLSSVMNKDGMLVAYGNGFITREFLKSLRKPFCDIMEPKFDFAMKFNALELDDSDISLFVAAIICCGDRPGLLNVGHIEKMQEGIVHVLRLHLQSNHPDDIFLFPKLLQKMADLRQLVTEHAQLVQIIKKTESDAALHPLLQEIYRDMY
Outline: (§1)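 HepG2 cells (DMEM, 10% FBS) transfected with GAL4-DBD/human PPAR-LBD expression vector (0.05 μg), GALRE-luc reporter (0.1 μg) and pGL4.74 Renilla (0.01 μg). After overnight incubation, 0.1–20 μM compound or 0.1% DMSO for 24 h. Dual-luciferase readout, firefly normalized to Renilla. Fold activation over solvent, four independent transfections (mean ± SD, n = 4).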

[2] = target: T1, Peroxisome proliferator-activated receptor alpha (Homo sapiens); assay: Agonist activity at GAL4-DBD fused human PPARalpha-LBD (159 to 468 residues) expressed in human HepG2 cells after 24 hrs by dual luciferase reporter gene based mammalian one hybrid assay relative to control; outline: as §1
[3] = target: T2, Peroxisome proliferator-activated receptor delta (Homo sapiens, UniProt Q03181); assay: Agonist activity at GAL4-DBD fused human PPARbeta/delta-LBD (136 to 441 residues) expressed in human HepG2 cells at 0.1 to 20 uM after 24 hrs by luciferase reporter gene based mammalian one hybrid assay relative to control; outline: as §1
T2 sequence (Q03181 whole entry): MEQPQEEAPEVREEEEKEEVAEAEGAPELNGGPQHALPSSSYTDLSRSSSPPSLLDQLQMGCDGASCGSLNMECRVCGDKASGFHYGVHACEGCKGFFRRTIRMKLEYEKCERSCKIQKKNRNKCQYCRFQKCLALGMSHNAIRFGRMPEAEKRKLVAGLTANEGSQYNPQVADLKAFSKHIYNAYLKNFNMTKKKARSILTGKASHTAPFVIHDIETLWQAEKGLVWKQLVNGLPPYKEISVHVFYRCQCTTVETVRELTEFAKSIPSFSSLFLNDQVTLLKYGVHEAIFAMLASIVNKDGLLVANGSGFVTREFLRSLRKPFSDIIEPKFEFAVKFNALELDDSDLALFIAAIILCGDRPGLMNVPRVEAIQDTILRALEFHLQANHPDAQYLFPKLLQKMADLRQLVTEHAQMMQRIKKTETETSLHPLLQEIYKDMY

[4] = target: T3, Peroxisome proliferator-activated receptor gamma (Homo sapiens, UniProt P37231); assay: Agonist activity at GAL4-DBD fused human PPARgamma-LBD (157 to 475 residues) expressed in human HepG2 cells at 0.1 to 20 uM after 24 hrs by luciferase reporter gene based mammalian one hybrid assay relative to control; outline: as §1
T3 sequence (P37231 whole entry): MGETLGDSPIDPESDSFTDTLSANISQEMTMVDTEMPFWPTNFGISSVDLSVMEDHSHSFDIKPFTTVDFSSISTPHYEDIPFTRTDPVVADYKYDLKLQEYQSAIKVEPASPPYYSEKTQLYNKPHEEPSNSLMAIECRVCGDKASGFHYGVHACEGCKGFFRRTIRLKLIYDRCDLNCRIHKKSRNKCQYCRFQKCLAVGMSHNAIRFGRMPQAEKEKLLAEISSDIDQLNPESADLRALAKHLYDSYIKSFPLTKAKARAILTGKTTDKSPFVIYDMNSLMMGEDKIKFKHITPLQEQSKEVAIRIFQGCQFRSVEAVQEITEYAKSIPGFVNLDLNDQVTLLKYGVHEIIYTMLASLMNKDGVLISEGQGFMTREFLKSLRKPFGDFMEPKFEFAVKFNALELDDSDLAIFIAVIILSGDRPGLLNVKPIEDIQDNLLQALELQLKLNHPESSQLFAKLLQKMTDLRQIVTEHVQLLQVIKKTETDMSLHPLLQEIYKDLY

[5] = target: T4, Peroxisome proliferator-activated receptor delta (Homo sapiens) (UniProt Q03181); assay: Antagonist activity at GAL4-DBD fused human PPARbeta/delta-LBD (136 to 441 residues) expressed in human HepG2 cells assessed as inhibition of GW0742-induced receptor activation at 10 uM by luciferase reporter gene based mammalian one hybrid assay
T4 sequence (whole entry): T2 sequence (Q03181 whole entry)
Outline: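 HepG2 cells transfected with GAL4/PPARβ/δ-LBD vector (0.05 μg), GALRE-luc (0.1 μg) and pGL4.74 (0.01 μg). Treated 24 h with 10 μM compound, 10 μM GW0742, or both together, vs 0.1% DMSO. Dual-luciferase, Renilla-normalized. Fold over solvent, four transfections (mean ± SD, n = 4).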

[6] = target: T1, Peroxisome proliferator-activated receptor alpha (Homo sapiens); assay: Agonist activity at full length human N-terminal Myc-tagged PPARalpha expressed in human HepG2 cells coexpressing RXRalpha assessed as transcriptional activation of PPRE at 10 uM incubated for 24 hrs by dual luciferase reporter gene assay
Outline: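 HepG2 cells co-transfected with PPRE-luc reporter (0.1 μg), PPARα and RXRα expression vectors (0.05 μg each) and pGL4.74 (0.01 μg). Treated 24 h with test compound or 0.1% DMSO. Dual-luciferase readout, firefly/Renilla. Fold activation over solvent, four independent transfections (mean ± SD, n = 4).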

[7] = target: T1, Peroxisome proliferator-activated receptor alpha (Homo sapiens); assay: Agonist activity at PPARalpha in human THP1 cells assessed as induction of CPT-1 mRNA expression after 24 hrs by RT-qPCR analysis
Outline: (§2)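 THP-1 cells (RPMI-1640, 10% FBS) differentiated with 200 nM PMA for 48 h, then treated 24 h with compound (1, 10, 20 μM; reference 50 μM) or 0.1% DMSO. Total RNA extracted, reverse transcribed. SYBR qPCR, 40 cycles (98 °C 5 s, 55 °C 20 s, 72 °C 30 s). Normalized to β-actin mRNA. Fold over solvent, n = 4 (mean ± SD).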

[8] = target: T1, Peroxisome proliferator-activated receptor alpha (Homo sapiens); assay: Agonist activity at PPARalpha in human THP1 cells assessed as induction of PDK4 mRNA expression after 24 hrs by RT-qPCR analysis; outline: as §2
[9] = target: T1, Peroxisome proliferator-activated receptor alpha (Homo sapiens); assay: Agonist activity at PPARalpha in human THP1 cells assessed as induction of ABCA1 mRNA expression after 24 hrs by RT-qPCR analysis; outline: as §2
[10] = target: T1, Peroxisome proliferator-activated receptor alpha (Homo sapiens); assay: Agonist activity at PPARalpha in human THP1 cells assessed as induction of PDK4 mRNA expression at 20 uM in presence of MK-886 after 24 hrs by RT-qPCR analysis
Outline: (§3)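 PMA-differentiated THP-1 cells (200 nM, 48 h) pretreated 1 h with MK-886 (200 μM), then given compound or 0.1% DMSO for 24 h. Target mRNA measured by SYBR RT-qPCR and normalized to β-actin. Fold induction over solvent, four experiments (mean ± SD, n = 4).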

[11] = target: T1, Peroxisome proliferator-activated receptor alpha (Homo sapiens); assay: Agonist activity at PPARalpha in human THP1 cells assessed as induction of CPT-1 mRNA expression at 20 uM in presence of MK-886 after 24 hrs by RT-qPCR analysis; outline: as §3
[12] = target: T1, Peroxisome proliferator-activated receptor alpha (Homo sapiens); assay: Agonist activity at PPARalpha in human THP1 cells assessed as induction of ABCA1 mRNA expression at 20 uM in presence of MK-886 after 24 hrs by RT-qPCR analysis; outline: as §3
[13] = target: T1, Peroxisome proliferator-activated receptor alpha (Homo sapiens); assay: Agonist activity at PPARalpha in human THP1 cells assessed as induction of PPARalpha mRNA expression after 24 hrs by RT-qPCR analysis; outline: as §2
[14] = target: T1, Peroxisome proliferator-activated receptor alpha (Homo sapiens); assay: Agonist activity at PPARalpha in human THP1 cells assessed as induction of PPARalpha mRNA expression at 20 uM in presence of MK-886 after 24 hrs by RT-qPCR analysis; outline: as §3
[15] = system: HepG2; assay: Cytotoxicity against human HepG2 cells assessed as reduction in cell viability at 10 uM after 24 hrs by MTS assay; conditions: hepg2, 24 h
[16] = system: THP-1; assay: Cytotoxicity against PMA-differentiated human THP1 cells assessed as reduction in cell viability at 10 uM after 24 hrs by MTS assay; conditions: thp-1, 24 h

| Structure (SMILES) | Activity [1] | Activity [2] | Activity [3] | Activity [4] | inhibition [5] | Activity [6] | Activity [7] | Activity [8] | Activity [9] | Activity [10] | Activity [11] | Activity [12] | Activity [13] | Activity [14] | Activity [15] | Activity [16] |
| --- | --- | --- | --- | --- | --- | --- | --- | --- | --- | --- | --- | --- | --- | --- | --- | --- |
| Cc1cccc(Nc2cc(Cl)nc(SCC(=O)O)n2)c1C | Active |  |  |  |  |  |  |  |  |  |  |  |  |  |  |  |
| COc1cccc2c1[nH]c1c(CCC(OC)C(=O)c3nccc4c3[nH]c3ccccc34)ncc(OC)c12 (configuration not stated) [PICRASIDINE C] | Active | Dose-dependent effect | Not Active | Not Active | inactive | Active | Dose-dependent effect | Dose-dependent effect | Dose-dependent effect | inactive | inactive | inactive | Dose-dependent effect | inactive | Non-Toxic | Non-Toxic |
